Assay results: ChEMBL document CHEMBL1158356, “Synthesis, anti-tuberculosis activity and 3D-QSAR study of amino acid conjugates of 4-(adamantan-1-yl) group containing quinolines” (Eur J Med Chem, 2009)

Experiments:
[1] = tested on: Mycobacterium tuberculosis; assay: Antimycobacterial activity against rifampicin/isoniazid-susceptible Mycobacterium tuberculosis H37Rv ATCC 27294 at 6.25 ug/ml after 5 days by microplate alamar blue assay; format: functional; conditions: H37Rv ATCC 27294, 120 h
How it was run: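 M. tuberculosis H37Rv (ATCC 27294, rifampicin- and isoniazid-susceptible) screened by Microplate Alamar Blue Assay at a single concentration of 6.25; read-out is % growth inhibition. Compounds showing fluorescence were instead tested in the BACTEC 460 radiometric system.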

[2] = tested on: Mycobacterium tuberculosis; assay: Antimycobacterial activity against rifampicin/isoniazid-susceptible Mycobacterium tuberculosis H37Rv ATCC 27294 by BACTEC 460 radiometric method; format: functional, organism-based
How it was run: (§1)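 Radiometric BACTEC 460 growth test on H37Rv (ATCC 27294). Compounds reaching at least 90% inhibition at 6.25 were retested at the lower concentrations 3.125 and 1.0, with % inhibition recorded. […] Isoniazid served as the reference standard.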

Vero = assay: Cytotoxicity against african green monkey Vero cells up to 50 ug/ml; format: cell-based; conditions: chlorocebus sabaeus
[3] = tested on: Mycobacterium tuberculosis; assay: Antimycobacterial activity against rifampicin/isoniazid-susceptible Mycobacterium tuberculosis H37Rv ATCC 27294 at 1 ug/ml by BACTEC 460 radiometric method; format: functional; how it was run: as §1
[4] = tested on: Mycobacterium tuberculosis; assay: Antimycobacterial activity against rifampicin/isoniazid-susceptible Mycobacterium tuberculosis H37Rv ATCC 27294 at 3.125 ug/ml by BACTEC 460 radiometric method; format: functional; how it was run: as §1

Row | SMILES | inhibition at 6.25 µg/mL [1] | IC50 [2] | Activity (Vero) | inhibition at 1 µg/mL [3] | inhibition at 3.125 µg/mL [4]
1 | NNC(=O)c1cc(C23CC4CC(CC(C4)C2)C3)c2ccccc2n1 | 99% |  |  |  | 
2 | COC(=O)[C@H](CCCCNC(=O)OCc1ccccc1)NC(=O)c1cc(C23CC4CC(CC(C4)C2)C3)c2ccccc2n1 | 78% | 3.16 µM |  |  | 
3 | CC(C)(C)OC(=O)N[C@@H](Cc1ccc(OCc2ccccc2)cc1)C(=O)NNC(=O)c1cc(C23CC4CC(CC(C4)C2)C3)c2ccccc2n1 | 42% | 12.9 µM |  |  | 
4 | COC(=O)[C@H](Cc1ccccc1)NC(=O)c1cc(C23CC4CC(CC(C4)C2)C3)c2ccccc2n1 | 60% | 8.91 µM |  |  | 
5 | N=C(N)NCCC[C@H](N)C(=O)NNC(=O)c1cc(C23CC4CC(CC(C4)C2)C3)c2ccccc2n1 | 92% | 1.15 µM |  |  | 
6 | NC(=O)c1cc(C23CC4CC(CC(C4)C2)C3)c2ccccc2n1 | 98% |  |  |  | 
7 | N=C(N)NCCC[C@H](NC(=O)c1cc(C23CC4CC(CC(C4)C2)C3)c2ccccc2n1)C(=O)NN |  | 0.0214 µM | Non-toxic | 99% | 
8 | C[C@H](NC(=O)OC(C)(C)C)C(=O)NNC(=O)c1cc(C23CC4CC(CC(C4)C2)C3)c2ccccc2n1 | 88% | 1.74 µM |  |  | 
9 | NNC(=O)[C@H](Cc1ccccc1)NC(=O)c1cc(C23CC4CC(CC(C4)C2)C3)c2ccccc2n1 | 50% | 13.5 µM |  |  | 
10 | NNC(=O)[C@H](Cc1c[nH]c2ccccc12)NC(=O)c1cc(C23CC4CC(CC(C4)C2)C3)c2ccccc2n1 | 60% | 8.32 µM |  |  | 
11 | COC(=O)CNC(=O)c1cc(C23CC4CC(CC(C4)C2)C3)c2ccccc2n1 | 52% | 15.5 µM |  |  | 
12 | N[C@@H](Cc1c[nH]cn1)C(=O)NNC(=O)c1cc(C23CC4CC(CC(C4)C2)C3)c2ccccc2n1 | 88% | 1.86 µM |  |  | 
13 | NCC(=O)NNC(=O)c1cc(C23CC4CC(CC(C4)C2)C3)c2ccccc2n1 | 35% | 30.2 µM |  |  | 
14 | CC(C)(C)OC(=O)N[C@@H](Cc1ccccc1)C(=O)NNC(=O)c1cc(C23CC4CC(CC(C4)C2)C3)c2ccccc2n1 | 85% | 1.95 µM |  |  | 
15 | COC(=O)[C@H](CCCNC(=O)OCc1ccccc1)NC(=O)c1cc(C23CC4CC(CC(C4)C2)C3)c2ccccc2n1 | 66% | 5.89 µM |  |  | 
16 | COC(=O)[C@H](Cc1ccc(OCc2ccccc2)cc1)NC(=O)c1cc(C23CC4CC(CC(C4)C2)C3)c2ccccc2n1 | 58% | 7.94 µM |  |  | 
17 | CC(C)(C)OC(=O)N[C@@H](Cc1c[nH]c2ccccc12)C(=O)NNC(=O)c1cc(C23CC4CC(CC(C4)C2)C3)c2ccccc2n1 |  | 0.0513 µM | Non-toxic |  | 99%
18 | CC(C)(C)OC(=O)N[C@@H](Cc1c[nH]cn1)C(=O)NNC(=O)c1cc(C23CC4CC(CC(C4)C2)C3)c2ccccc2n1 |  | 0.0562 µM | Non-toxic |  | 99%
19 | CSCC[C@H](NC(=O)OC(C)(C)C)C(=O)NNC(=O)c1cc(C23CC4CC(CC(C4)C2)C3)c2ccccc2n1 | 56% | 8.91 µM |  |  | 
20 | CC(C)C[C@H](NC(=O)c1cc(C23CC4CC(CC(C4)C2)C3)c2ccccc2n1)C(=O)NN | 83% | 2.95 µM |  |  | 
21 | CCC(C)[C@H](NC(=O)OC(C)(C)C)C(=O)NNC(=O)c1cc(C23CC4CC(CC(C4)C2)C3)c2ccccc2n1 (stereo partly specified) | 90% | 1.29 µM |  |  | 
22 | CC(C)(C)OC(=O)NCCC[C@H](NC(=O)OC(C)(C)C)C(=O)NNC(=O)c1cc(C23CC4CC(CC(C4)C2)C3)c2ccccc2n1 | 75% | 3.09 µM |  |  | 
23 | NC(=O)CC[C@H](N)C(=O)NNC(=O)c1cc(C23CC4CC(CC(C4)C2)C3)c2ccccc2n1 | 45% | 17 µM |  |  | 
24 | CC[C@H](C)[C@H](NC(=O)c1cc(C23CC4CC(CC(C4)C2)C3)c2ccccc2n1)C(=O)NN | 70% | 6.17 µM |  |  | 
25 | COC(=O)[C@H](CCCNC(=N)N)NC(=O)c1cc(C23CC4CC(CC(C4)C2)C3)c2ccccc2n1 |  | 0.135 µM | Non-toxic |  | 99%
26 | NCCC[C@H](N)C(=O)NNC(=O)c1cc(C23CC4CC(CC(C4)C2)C3)c2ccccc2n1 | 26% | 40.7 µM |  |  | 
27 | CC(C)C[C@H](NC(=O)OC(C)(C)C)C(=O)NNC(=O)c1cc(C23CC4CC(CC(C4)C2)C3)c2ccccc2n1 | 90% | 1.29 µM |  |  | 
